Measured values from ChEMBL document CHEMBL1156768, “The structure-activity relationship of the antimalarial ozonide arterolane (OZ277)” (J Med Chem, 2010).
≈ marks a conversion by molar mass, not a printed value.

What was measured:
Plasmodium berghei [1] = test: Antiplasmodial activity against Plasmodium berghei infected in NMRI mice (Mus musculus) assessed as reduction of parasitaemia level at 10 mg/kg, perorally administered 1 day after post-infection measured after 3 days post-infection; type: functional; set-up: scale not given: the % may be the effect or the level left; details: route oral
In short: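 Groups of five NMRI mice infected with P. berghei received a single oral dose on day 1 postinfection. Read-out was percent reduction in parasitemia on day 3 postinfection. Individual measurements differed by less than 10%.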

Plasmodium berghei [2] = test: Antiplasmodial activity against Plasmodium berghei infected in NMRI mice (Mus musculus) assessed as mice (Mus musculus) survival days at 3 mg/kg, perorally daily once for 3 consecutive days measured after 4 days post-infection; type: functional; details: route oral
In short: (§1)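 P. berghei-infected NMRI mice, in groups of five, were dosed orally at 3 mg/kg on days +1, +2 and +3 postinfection. Parasitemia reduction, survival time and cure were scored.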

Plasmodium berghei [3] = test: Antiplasmodial activity against Plasmodium berghei infected in NMRI mice (Mus musculus) assessed as reduction of parasitaemia level at 3 mg/kg, perorally daily once for 3 consecutive days measured after 4 days post-infection; type: functional; set-up: scale not given: the % may be the effect or the level left; details: route oral; in short: as §1
Plasmodium berghei [4] = test: Antiplasmodial activity against Plasmodium berghei infected in NMRI mice (Mus musculus) assessed as curing of parasitaemia at 3 mg/kg, perorally daily once for 3 consecutive days measured after 30 days post-infection; type: functional; details: route oral; in short: as §1
Plasmodium falciparum [5] = test: Antimalarial activity against chloroquine-resistant Plasmodium falciparum K1 infected in human A+ erythrocytes assessed as [3H]hypoxanthine incorporation by semiautomated micro dilution assay; type: functional, organism-based
Plasmodium falciparum [6] = test: Antimalarial activity against chloroquine-sensitive Plasmodium falciparum NF54 infected in human A+ erythrocytes assessed as [3H]hypoxanthine incorporation by semi-automated micro dilution assay; type: functional, organism-based
Rattus norvegicus [7] = test: Renal toxicity in Sprague-Dawley rat at 300 mg/kg, po daily once for 5 days; type: organism-based; set-up: dose 300 mg/kg, route oral; details: in vivo, 120 h
In short: (§2)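 Preliminary toxicology was run in male rats given daily oral doses for five days.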

Rattus norvegicus [8] = test: Lymphatic organ toxicity in Sprague-Dawley rat at 300 mg/kg, po daily once for 5 days; type: organism-based; set-up: dose 300 mg/kg, route oral; details: in vivo, 120 h; in short: as §2
[9] = Half life in Sprague-Dawley rat at 2.5 to 3.5 mg/kg, iv; type: ADME, organism-based; set-up: dose 2.5-3.5 mg/kg, route intravenous; details: in vivo
In short: (§3)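 Rats received an IV infusion over 5-10 min through a jugular cannula at 2.5-3.5 mg/kg, in DMSO/aqueous buffer or propylene glycol/ethanol/water. Oral gavage used aqueous suspensions in HPMC or CMC with 0.4% Tween 80 and 0.5% benzyl alcohol. Carotid blood was sampled, and plasma was acetonitrile-precipitated and measured by LC/MS against plasma calibration standards. Values are averages of 2-3 determinations.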

[10] = Plasma clearance in Sprague-Dawley rat at 2.5 to 3.5 mg/kg, iv; type: ADME, organism-based; set-up: dose 2.5-3.5 mg/kg, route intravenous; in short: as §3
[11] = Blood clearance in Sprague-Dawley rat at 2.5 to 3.5 mg/kg, iv; type: ADME, organism-based; set-up: dose 2.5-3.5 mg/kg, route intravenous; details: whole blood; in short: as §3
[12] = Volume of distribution in Sprague-Dawley rat at 2.5 to 3.5 mg/kg, iv; type: ADME, organism-based; set-up: dose 2.5-3.5 mg/kg, route intravenous; details: in vivo; in short: as §3
Cytochrome P450 2C9 = Cytochrome P450 2C9 (Homo sapiens, UniProt P11712); test: Inhibition of human CYP2C9 up to 50 uM; type: ADME
Cytochrome P450 3A4 = Cytochrome P450 3A4 (Homo sapiens, UniProt P08684); test: Inhibition of human CYP3A4 up to 50 uM; type: ADME
[13] = Oral bioavailability in Sprague-Dawley rat; type: ADME, organism-based; details: in vivo; in short: as §3
Rattus norvegicus [14] = test: Neurotoxicity in Sprague-Dawley rat at 300 mg/kg, po daily once for 5 days; type: toxicity, organism-based; set-up: dose 300 mg/kg, route oral; details: in vivo, 120 h; in short: as §2
Rattus norvegicus [15] = test: Liver toxicity in Sprague-Dawley rat at 300 mg/kg, po daily once for 5 days; type: organism-based; set-up: dose 300 mg/kg, route oral; details: in vivo, 120 h; in short: as §2
Cytochrome P450 2D6 = Cytochrome P450 2D6 (Homo sapiens, UniProt P10635); test: Inhibition of human CYP2D6 up to 50 uM; type: ADME
[16] = Partition coefficient, log D in octanol/buffer at pH 7.4 by chromatographic method; type: physicochemical

Cytochrome P450 2C9, sequence (P11712 whole entry): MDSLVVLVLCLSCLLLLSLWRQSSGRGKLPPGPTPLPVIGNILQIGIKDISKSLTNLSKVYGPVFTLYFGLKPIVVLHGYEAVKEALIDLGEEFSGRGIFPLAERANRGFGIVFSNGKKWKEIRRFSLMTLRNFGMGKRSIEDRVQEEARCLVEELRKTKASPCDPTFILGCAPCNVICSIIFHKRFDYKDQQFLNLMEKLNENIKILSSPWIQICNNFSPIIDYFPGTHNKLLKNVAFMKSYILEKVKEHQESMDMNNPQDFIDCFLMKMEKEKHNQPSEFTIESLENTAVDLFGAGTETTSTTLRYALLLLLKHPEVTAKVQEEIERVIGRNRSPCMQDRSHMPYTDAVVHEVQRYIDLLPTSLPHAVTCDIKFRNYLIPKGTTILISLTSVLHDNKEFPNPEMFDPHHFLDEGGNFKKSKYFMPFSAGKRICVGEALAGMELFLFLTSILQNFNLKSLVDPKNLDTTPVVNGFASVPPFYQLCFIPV
Cytochrome P450 3A4, sequence (P08684 whole entry): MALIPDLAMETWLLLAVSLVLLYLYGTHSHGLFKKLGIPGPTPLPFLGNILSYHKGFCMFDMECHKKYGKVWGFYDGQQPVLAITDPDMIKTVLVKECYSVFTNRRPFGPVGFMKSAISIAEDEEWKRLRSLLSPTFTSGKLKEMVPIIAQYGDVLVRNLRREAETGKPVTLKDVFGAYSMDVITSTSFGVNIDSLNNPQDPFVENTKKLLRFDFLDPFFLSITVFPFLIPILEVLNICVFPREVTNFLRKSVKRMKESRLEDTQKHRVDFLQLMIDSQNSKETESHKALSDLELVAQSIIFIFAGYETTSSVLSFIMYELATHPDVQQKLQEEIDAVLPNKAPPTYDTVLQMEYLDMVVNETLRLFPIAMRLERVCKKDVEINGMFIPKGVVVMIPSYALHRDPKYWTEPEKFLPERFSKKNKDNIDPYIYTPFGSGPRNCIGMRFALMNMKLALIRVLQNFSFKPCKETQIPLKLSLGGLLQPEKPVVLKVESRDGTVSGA
Cytochrome P450 2D6, sequence (P10635 whole entry): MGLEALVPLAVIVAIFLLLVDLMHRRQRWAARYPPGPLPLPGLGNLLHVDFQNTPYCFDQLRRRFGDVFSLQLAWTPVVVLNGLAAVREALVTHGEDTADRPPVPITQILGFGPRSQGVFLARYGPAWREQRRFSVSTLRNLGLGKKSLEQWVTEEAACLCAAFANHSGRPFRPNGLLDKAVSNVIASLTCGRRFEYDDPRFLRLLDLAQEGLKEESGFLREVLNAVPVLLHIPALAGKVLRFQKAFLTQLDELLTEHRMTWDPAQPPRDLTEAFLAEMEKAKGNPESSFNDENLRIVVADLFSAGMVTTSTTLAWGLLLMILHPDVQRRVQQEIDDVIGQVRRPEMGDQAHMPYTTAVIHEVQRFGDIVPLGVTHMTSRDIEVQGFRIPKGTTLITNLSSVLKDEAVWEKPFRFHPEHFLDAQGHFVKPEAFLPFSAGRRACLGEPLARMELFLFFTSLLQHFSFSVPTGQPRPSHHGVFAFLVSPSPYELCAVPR

Cc1ccc(S(=O)(=O)O)cc1.N[C@H]1CC[C@H](NC(=O)C[C@H]2CC[C@]3(CC2)OO[C@]2(O3)C3CC4CC(C3)CC2C4)CC1
Activity (Plasmodium berghei [1]): >99.9% | Survival (Plasmodium berghei [2]): 22 days | Activity (Plasmodium berghei [3]): >99.9% | Activity (Plasmodium berghei [4]): 0%

O=C(O)C1CCN(C(=O)C[C@H]2CC[C@]3(CC2)OO[C@]2(O3)C3CC4CC(C3)CC2C4)CC1
IC50 (Plasmodium falciparum [5]): 19 ng/mL (≈ 43.8 nM) | IC50 (Plasmodium falciparum [6]): 27 ng/mL (≈ 62.3 nM)

O=C(C[C@H]1CC[C@]2(CC1)OO[C@]1(O2)C2CC3CC(C2)CC1C3)NO
Activity (Plasmodium berghei [1]): 97% | IC50 (Plasmodium falciparum [5]): 1.4 ng/mL (≈ 4.15 nM) | IC50 (Plasmodium falciparum [6]): 2 ng/mL (≈ 5.93 nM)

O=C1CN(C(=O)C[C@H]2CC[C@]3(CC2)OO[C@]2(O3)C3CC4CC(C3)CC2C4)CCN1
Activity (Plasmodium berghei [1]): 99.2% | IC50 (Plasmodium falciparum [5]): 0.6 ng/mL (≈ 1.48 nM) | IC50 (Plasmodium falciparum [6]): 0.89 ng/mL (≈ 2.2 nM)

O=C(C[C@H]1CC[C@]2(CC1)OO[C@]1(O2)C2CC3CC(C2)CC1C3)N1CCS(=O)(=O)CC1
Activity (Plasmodium berghei [1]): <40%

Cc1ccc(S(=O)(=O)O)cc1.NC1CCN(C(=O)C[C@H]2CC[C@]3(CC2)OO[C@]2(O3)C3CC4CC(C3)CC2C4)CC1
Activity (Rattus norvegicus [7]): Non-toxic | Activity (Rattus norvegicus [8]): Non-toxic | half-life [9]: 1.38 h | Activity (Plasmodium berghei [1]): >99.9% | clearance [10]: 157 mL/min/kg | clearance [11]: 39.1 mL/min/kg | Vd [12]: 19 L/kg | Activity (Cytochrome P450 2C9): Not Active | Activity (Cytochrome P450 3A4): Not Active | bioavailability [13]: 78% | Survival (Plasmodium berghei [2]): 27 days | IC50 (Plasmodium falciparum [6]): 0.39 ng/mL | Activity (Rattus norvegicus [14]): Non-toxic | Activity (Plasmodium berghei [3]): >99.9% | Activity (Rattus norvegicus [15]): Non-toxic | Activity (Plasmodium berghei [4]): 60% | Activity (Cytochrome P450 2D6): Not Active

CC(C)(N)CNC(=O)[C@H]1CC[C@]2(CC1)OO[C@]1(O2)C2CC3CC(C2)CC1C3.Cc1ccc(S(=O)(=O)O)cc1
Activity (Plasmodium berghei [1]): 96% | IC50 (Plasmodium falciparum [5]): 0.66 ng/mL | IC50 (Plasmodium falciparum [6]): 0.25 ng/mL

O=C(C[C@H]1CC[C@]2(CC1)OO[C@]1(O2)C2CC3CC(C2)CC1C3)N1CCCCC1
IC50 (Plasmodium falciparum [5]): 1.6 ng/mL (≈ 4.11 nM) | IC50 (Plasmodium falciparum [6]): 1.6 ng/mL (≈ 4.11 nM)

O=C(C[C@H]1CC[C@]2(CC1)OO[C@]1(O2)C2CC3CC(C2)CC1C3)N1CCC(O)CC1
half-life [9]: 11 h | Activity (Plasmodium berghei [1]): 99.7% | clearance [10]: 37 mL/min/kg | IC50 (Plasmodium falciparum [5]): 0.49 ng/mL (≈ 1.21 nM) | Vd [12]: 36 L/kg | bioavailability [13]: 5% | IC50 (Plasmodium falciparum [6]): 0.76 ng/mL (≈ 1.87 nM)

O=C(C[C@H]1CC[C@]2(CC1)OO[C@]1(O2)C2CC3CC(C2)CC1C3)N1CCOCC1
Activity (Plasmodium berghei [1]): 99.8% | IC50 (Plasmodium falciparum [5]): 1.7 ng/mL (≈ 4.34 nM) | IC50 (Plasmodium falciparum [6]): 3 ng/mL (≈ 7.66 nM)

NC(=O)C[C@H]1CC[C@]2(CC1)OO[C@]1(O2)C2CC3CC(C2)CC1C3
Activity (Plasmodium berghei [1]): 97% | IC50 (Plasmodium falciparum [5]): 0.91 ng/mL (≈ 2.83 nM) | IC50 (Plasmodium falciparum [6]): 1.1 ng/mL (≈ 3.42 nM)

Cc1ccc(S(=O)(=O)O)cc1.NCCCNC(=O)C[C@H]1CC[C@]2(CC1)OO[C@]1(O2)C2CC3CC(C2)CC1C3
Activity (Plasmodium berghei [1]): 99.9% | IC50 (Plasmodium falciparum [5]): 3.5 ng/mL | IC50 (Plasmodium falciparum [6]): 2.3 ng/mL

C[C@H]1[C@@H](O)O[C@@H]2O[C@@]3(C)CC[C@H]4[C@H](C)CC[C@@H]1[C@@]24OO3 [ARTENIMOL]
clearance [10]: 72 mL/min/kg | Vd [12]: 3 L/kg

CC(C)(N)CNC(=O)C[C@H]1CC[C@]2(CC1)OO[C@]1(O2)C2CC3CC(C2)CC1C3.Cc1ccc(S(=O)(=O)O)cc1 [ARTEROLANE]
Activity (Rattus norvegicus [7]): Non-toxic | Activity (Rattus norvegicus [8]): Non-toxic | half-life [9]: 1.27 h | Activity (Plasmodium berghei [1]): 99.9% | clearance [10]: 141 mL/min/kg | clearance [11]: 62 mL/min/kg | IC50 (Plasmodium falciparum [5]): 1 ng/mL | Vd [12]: 16 L/kg | Activity (Cytochrome P450 2C9): Not Active | chromatographic logD [16]: 2.9 | Activity (Cytochrome P450 3A4): Not Active | bioavailability [13]: 26% | Survival (Plasmodium berghei [2]): 11.4 days | IC50 (Plasmodium falciparum [6]): 0.91 ng/mL | Activity (Rattus norvegicus [14]): Non-toxic | Activity (Plasmodium berghei [3]): >99.9% | Activity (Rattus norvegicus [15]): Non-toxic | Activity (Plasmodium berghei [4]): 0% | Activity (Cytochrome P450 2D6): Not Active

C[C@H]1[C@H](OC(=O)CCC(=O)O)O[C@@H]2O[C@@]3(C)CC[C@H]4[C@H](C)CC[C@@H]1[C@@]24OO3 [ARTESUNATE]
Activity (Rattus norvegicus [7]): Non-toxic | Activity (Rattus norvegicus [8]): Non-toxic | Survival (Plasmodium berghei [2]): 9.2 days | Activity (Rattus norvegicus [14]): Non-toxic | Activity (Plasmodium berghei [3]): 70% | Activity (Rattus norvegicus [15]): Non-toxic

CCN(CC)CCCC(C)Nc1ccnc2cc(Cl)ccc12 (stereo unspecified) [CHLOROQUINE]
Survival (Plasmodium berghei [2]): 9.4 days

OC(c1cc(C(F)(F)F)nc2c(C(F)(F)F)cccc12)C1CCCCN1 (stereo unspecified) [MEFLOQUINE]
Survival (Plasmodium berghei [2]): 15.8 days | Activity (Plasmodium berghei [3]): 99%
